# Test results published in PubChem BioAssay.
# Values without a mark were called inactive. Records with an inconclusive call do not appear. Activity calls are given as the source filed them.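 Rule for the calls, unless noted: active = RAM network inhibition above 8.4% in each of two replicates, 3 SD over the compound average; inconclusive = above 8.4% inhibition in only one replicate; inactive = 8.4% inhibition or less in each replicate.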
# Key:
# [1] = S. cerevisiae growth inhibition in permissive medium (OD615), pilot counter-assay for S. cerevisiae lifespan shortening project, permissive growth control (AID 705;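 active = growth inhibition above 25% in both replicates, a cutoff set 3 SD above the mean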); conditions: OD615, 24 h, at 10 µM, hits give high values
# Summary of the method: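 assay system = Saccharomyces cerevisiae strain carrying genetically modified DeaD replicative-lifespan system | medium = SC raffinose/galactose permissive medium | dosing = 10 µM single dose, 0.25% DMSO | schedule = 24 h compound exposure at 30 °C after 4 h pre-growth | measured by = OD at 615 nm | read-out basis = growth inhibition from lowered OD615 after 24 h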
# [2] = S. cerevisiae growth inhibition in restrictive medium, OD615, pilot screen, restrictive growth control, yeast lifespan reduction project (AID 706;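 active = growth inhibition above a set limit, 3 SD over mean compound inhibition, in both replicates, cut at about 43% in these data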;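 note: modified DeaD lifespan yeast strain shifted to restrictive glucose medium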); conditions: OD615, 48 h, at 10 µM, hits give high values
# Summary of the method: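 Buffer or medium: CSMM-D glucose medium. Material: genetically modified Saccharomyces cerevisiae, DeaD replicative lifespan assay strain. Times: 48 h compound exposure at 30 °C. Measured by: optical density at 615 nm.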
# [3] = doxorubicin toxicity protection in MRP-1 cells – H69AR cells, CellTiter-Glo, duplicate, MRP-1 activator project, pilot screen (AID 807;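 active = viability increase at or above a cutoff of the median across tested compounds plus 3 SD, cut at about 8.5% in these data, passing the limit was not always enough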;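 note: compound pretreatment 18-22 h then 72 h combined with doxorubicin; 0% = doxorubicin alone and 100% = vehicle without doxorubicin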); conditions: H69AR viability with doxorubicin, CellTiter-Glo luminescence; at 10 µM; hits give high values
# [4] = viability of HCT116 without oncogenic beta-catenin – human colon tumor cells, pilot screen (AID 823;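 active = cell viability at or below a set limit in both duplicate runs, the limit being the all-compound median minus 4 SD, cut at about 23% in these data, passing the limit was not always enough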;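 note: 0% = wells killed by 20 µM Hyamine and 100% = untreated DMSO cell wells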); conditions: HCT116 beta-catenin knockout viability, CellTiter-Glo, 60 h; at 10 µM; hits give low values
# [5] = RAM pathway blockade in budding yeast – dse1pr::URA3 reporter, 5-FOA selection, pilot screen (AID 869;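 active = inhibition over a set limit, the all-compound mean plus 3 SD, in both replicate runs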;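 note: 0% = DMSO wells with no growth and 100% = 10 µM 1-NA-PP1 with full growth; RAM network block rescues cells from 5-FOA so hits raise OD615 growth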); conditions: S. cerevisiae dse1pr::URA3 5-FOA growth, OD615, 2 d; at 10 µM; hits give high values; strain carries analog-sensitive mutant Cbk1 kinase
# [6] = RAM signaling pathway blockade in yeast – S. cerevisiae, Pdr1DBD-CYC8 efflux-inhibited sensitized strain, primary screen (AID 1298);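 note: 0% = DMSO untreated cells without growth and 100% = 10 µM 1-NA-PP1 full growth; higher means more yeast growth rescued from 5-FOA killing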; conditions: S. cerevisiae cbk1-as DSE1-URA3 strain, 5-FOA growth OD615, 2 d; at 50 µM; hits give high values
SMILES,growth inhibition [1],growth inhibition [2],viability increase [3],viability [4],inhibition [5],RAM network inhibition [6]
O=c1[nH]c2ccc(S(=O)(=O)NCc3ccccn3)cc2s1,-13.7%,2.04%,-1.44%,95.8%,1.35%,6.28%
c1nc(NCCN2CCOCC2)c2sc3nc(N4CCOCC4)c4c(c3c2n1)CCC4,-7.6%,6.11%,-6.1%,84.8%,2.26%,8.21%
O=C(Nc1ccc2c(c1)OCCO2)c1ccc(NC(=O)C2CCCO2)cc1 (stereo unspecified),-10.9%,-3.79%,-0.87%,72.7%,2.04%,3.27%
O=C1C(Cl)=C(Nc2ccccc2O)C(=O)N1c1ccccc1,-42%,-9.91%,-6.15%,81.7%,2.32%,5.61%
CSC(=NCCCN1CCOCC1)NS(=O)(=O)c1cccs1,-13.8%,-11.4%,-1.56%,95.6%,1.51%,1.45%
COc1ccc(N2CCN(CCCNC(=O)CCCn3c(=O)[nH]c4ccsc4c3=O)CC2)cc1,-10.8%,-8.79%,-1.23%,94%,2.75%,9.35%
Cc1ccc(C)c(NC(=O)CSc2nnc(-c3ccncc3)n2N)c1,5.02%,-0.075%,-4.65%,103%,0.06%,-0.98%
O=C(Nc1nnc(-c2ccc3c(c2)CCCC3)o1)c1ccccc1Cl,-7.88%,18.4%,-4.31%,34.6%,2.51%,4.48%
OC(COCc1cccs1)CN1CCN(c2ccccn2)CC1 (stereo unspecified),-19.5%,-7.78%,-1.3%,101%,2.32%,4.89%
C=C(C)Cn1c(CCNC(=O)C(C)(C)C)nc2ccccc21,-12.7%,6.9%,0.45%,100%,2.33%,1.51%
O=C(CS(=O)(=O)c1cn(Cc2cccc(F)c2)c2ccccc12)N1CCCCC1,-12.9%,-2.79%,-3.96%,73.2%,2.04%,3.64%
CN(C)/C=C1/Sc2ccccc2C1=O,-13.4%,10%,-3.51%,103%,1.11%,-0.73%
COc1ccc(N2CCN(C(=O)Cn3c(=O)[nH]c4ccsc4c3=O)CC2)cc1,-15.3%,-12.4%,-3.44%,99.7%,0.99%,3.59%
c1coc(CNc2nc3sc4c(c3c3ncnn23)CCCC4)c1,-19.5%,0.565%,-2.99%,99.4%,2.65%,3.48%
CCn1c(=O)cc(C(=O)OC)sc1=Nc1ccc(F)c(F)c1,1.93%,-8.74%,-8.26%,18.6% (active),1.11%,7.21%
CC1(C)SCC(C(=O)O)N1C=O (stereo unspecified),-16%,-6.9%,-0.04%,105%,1.66%,2.9%
COc1ccc(-c2cc(NCCc3ccncc3)n3ncnc3n2)cc1,-9.14%,14.2%,-4.7%,95.2%,0.97%,7.01%
Cc1cc(NC(=O)Cn2c(=O)n(Cc3ccccc3)c(=O)c3ccccc32)no1,-5.91%,-24.7%,-5.98%,51.5%,1.32%,6.47%

SMILES,growth inhibition [1],growth inhibition [2],viability increase [3],viability [4],inhibition [5],RAM network inhibition [6]
c1ccc(-n2ncc3c2ncn2c(C4CCCCC4)nnc32)cc1,-12.6%,-6.54%,0.09%,96.1%,1.33%,2.45%
CC(=O)c1cccc(NC(=O)N2CCCC2C(=O)Nc2c(C)cccc2C)c1 (stereo unspecified),-22.1%,-1.14%,-2.28%,94.1%,1.62%,3.69%
CCOc1ccc(NC(=O)C2CC(C)=C(C)CC2C(=O)O)cc1 (stereo unspecified),-13.3%,2.49%,-1.85%,99.1%,1.79%,1.67%
O=c1[nH]c2ccc(S(=O)(=O)N3CCN(c4ccccc4F)CC3)cc2s1,-19.3%,-7.76%,-4.17%,93.3%,0.75%,4.21%
COc1cccc(C(=O)Nc2ccc(-c3nc4ccccc4o3)c(O)c2)c1,-13.4%,-12.1%,-4.28%,30.4%,3.71%,3.99%
CCCn1cc(S(=O)(=O)CC(=O)Nc2ccc(OCC)cc2)c2ccccc21,1.42%,3.91%,-4.37%,84.7%,1.41%,6.49%
CCOc1ccccc1NC(=O)CSc1nnc(-c2cnccn2)n1C,-24.8%,-1.53%,-3.17%,91.8%,3.12%,5.04%
COc1cc(C2C(C(=O)c3ccco3)=C(O)C(=O)N2CCc2ccccc2)ccc1O (stereo unspecified),-1.96%,-3.74%,-3.47%,95.8%,0.735%,-0.31%
CCCCCn1c(CNC(=O)COC)nc2ccccc21,-2.62%,-2.4%,-2.9%,95.4%,0.855%,2.97%
Cc1ccc(S(=O)(=O)c2nc(-c3ccc(F)cc3)oc2SCC(N)=O)cc1,-20.8%,0.745%,-2.75%,100%,1.27%,1.2%
O=C(CCCOc1ccccc1)Nc1nnc(C2CCCO2)s1 (stereo unspecified),-23.6%,-3.93%,-2.89%,102%,3.7%,8.72%
CCOc1cc(OCC)cc(C(=O)Nc2cccnc2)c1,-12.6%,-12.7%,-1.99%,100%,1.77%,4.32%
CCCn1c(CNC(=O)Cc2ccccc2)nc2ccccc21,4.79%,4.86%,-0.37%,106%,2.26%,2.59%
O=C(CCn1c(=O)[nH]c2ccsc2c1=O)N1CCc2ccccc2C1,-13.3%,-4.91%,-0.54%,97.7%,2.71%,8.73%
CCn1nc(CC(=O)Nc2ccc(-n3cnnn3)c(C)c2)c2ccccc2c1=O,-14.8%,-10.9%,-4.37%,90.3%,0.6%,5.97%
COc1ccc(-c2cc3ccccc3n2CC(O)Cn2nc(C)cc2C)cc1 (stereo unspecified),-6.15%,12.6%,-4.13%,69.5%,0.2%,7.69%
Cc1ccc2nc(NC3=NCN(Cc4ccco4)CN3)nc(C)c2c1,-1.68%,-0.67%,-7.05%,27.2%,-0.585%,-1.94%
CC(=O)NCC(=O)N(c1c(C)n(C)n(-c2ccccc2)c1=O)C1(C(=O)NC2CCCC2)CCCCC1,10%,-0.075%,-0.84%,97.2%,1.13%,-0.72%
